The record followed here is ChEMBL document CHEMBL1909563, “Anti-inflammatory triterpenoid saponins from the stem bark of Kalopanax pictus” (J Nat Prod, 2011).

As a reminder, the pIC50 is −log10 of the IC50, conventionally taken in molar units.

pIC50: −log10 of the molar value. Active and inactive are the calls of the source. The calls are words filed in the database; no cut-off is given here.

Common to all, as to format: cell-based
A short description of series [1]: Inhibition of TNF-alpha-induced NFkappaB activation in human HepG2 cells after 1 hr by luciferase reporter assay. To be noted: HepG2, 1 h. In short, it runs like this: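 HepG2 cells seeded at 1.5 × 10^5 per well, grown 24 h, then transiently transfected with NF-kB-responsive firefly luciferase reporter (minimal CMV promoter, tandem NF-kB response elements). Pretreated 1 h with DMSO vehicle or compound, then 10 ng/mL TNFα for 1 h; cells lysed, luciferin added, luminescence read.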
A general note: Reporter assays use an easily measured gene product as a stand-in for the process of interest.

Series [2] relates to HepG2. Kind of series: Inhibition of NF-kappaB-induced COX2 mRNA expression in TNF-alpha-stimulated human HepG2 cells after 1 hr by RT-PCR analysis. In a few lines:
(§1)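 HepG2 cells stimulated with TNFα alone or with compound at 0.1, 1 and 10 μM; COX-2 and iNOS mRNA measured against β-actin housekeeping control. Mean ± SD (n = 6); significance versus TNFα-stimulated cells by Dunnett's multiple comparison test (p < 0.05, p < 0.01).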

Series [3] concerns HepG2. Description: Inhibition of NF-kappaB-induced iNOS mRNA expression in TNF-alpha-stimulated human HepG2 cells after 1 hr by RT-PCR analysis. In a few lines: as §1
The test system of series [4] is HepG2. Kind of series: Cytotoxicity against human HepG2 cells by MTT assay.
Series [5] concerns HepG2. Description: Inhibition of NF-kappaB-induced iNOS mRNA expression in TNF-alpha-stimulated human HepG2 cells at 0.1 to 10 uM after 1 hr by RT-PCR analysis. In short, it runs like this: as §1
The subject of series [6] is HepG2. Kind of series: Inhibition of NF-kappaB-induced COX2 mRNA expression in TNF-alpha-stimulated human HepG2 cells at 0.1 to 10 uM after 1 hr by RT-PCR analysis. In short, it runs like this: as §1

As to `C[C@@]1(CO)CC[C@]2(C(=O)O)CC[C@]3(C)C(=CC[C@@H]4[C@@]5(C)CC[C@H](O)[C@@](C)(CO)[C@@H]5CC[C@]43C)[C@@H]2C1` [NIPPONOGENIN E], in series [1], the negative logarithm of the IC50 (pIC50) was below 4.70.
As for `C[C@@]1(CO)CC[C@]2(C(=O)O)[C@H](O)C[C@]3(C)C(=CC[C@@H]4[C@@]5(C)CCC(=O)[C@@](C)(CO)[C@@H]5CC[C@]43C)[C@@H]2C1`, the inhibition result in the series on HepG2 [2] and in the series on HepG2 [3] was “Dose-dependent effect” in each case. The molecule also had a pIC50 in series [1] of 5.19. For the same molecule, in the series with HepG2 [4], the Activity result is “Non-toxic”.
For `CC1(C)CC[C@]2(C(=O)O[C@@H]3O[C@H](CO)[C@@H](O)[C@H](O)[C@H]3O)CC[C@]3(C)C(=CC[C@@H]4[C@@]5(C)CC[C@H](O)[C@@](C)(CO)[C@@H]5[C@H](O)C[C@]43C)[C@@H]2C1`, the inhibition entry in the series on HepG2 [2] and in the series with HepG2 [3] was “Dose-dependent effect” throughout. This molecule gave a pIC50 in series [1] of 4.79. Also, the Activity result with HepG2 [4] was “Non-toxic”.
Regarding `CC1(C)CC[C@]2(C(=O)O)CC[C@]3(C)C(=CC[C@@H]4[C@@]5(C)CC[C@H](O)[C@@](C)(CO)[C@@H]5[C@H](O)C[C@]43C)[C@@H]2C1`, the inhibition entry with HepG2 [2] and in the series on HepG2 [3] was “Dose-dependent effect” throughout. This molecule also showed a negative-log IC50 (pIC50) in series [1] of 5.85. The Activity result in the series with HepG2 [4] was “Non-toxic”.
`C[C@@H]1O[C@@H](O[C@H]2[C@H](O[C@H]3CC[C@@]4(C)[C@@H](CC[C@]5(C)[C@@H]4CC=C4[C@@H]6CC(C)(C)CC[C@]6(C(=O)O[C@@H]6O[C@H](CO[C@@H]7O[C@H](CO)[C@@H](O[C@@H]8O[C@@H](C)[C@H](O)[C@@H](O)[C@H]8O)[C@H](O)[C@H]7O)[C@@H](O)[C@H](O)[C@H]6O)CC[C@]45C)[C@]3(C)CO)OC[C@H](O)[C@@H]2O[C@@H]2O[C@H](CO)[C@@H](O)[C@H](O)[C@H]2O)[C@H](O)[C@H](O)[C@H]1O` [KALOPANAXSAPONIN C]: the inhibition result in the series with HepG2 [2] and in the series on HepG2 [3] was “Dose-dependent effect” throughout. For the same molecule, the pIC50 in series [1] is 5.41. The Activity entry with HepG2 [4] was “Non-toxic”.
For the molecule `C[C@@H]1O[C@@H](O[C@H]2[C@H](O)[C@@H](O)[C@H](OC[C@H]3O[C@@H](OC(=O)[C@]45CCC(C)(C)C[C@H]4C4=CC[C@@H]6[C@@]7(C)CC[C@H](O[C@@H]8OC[C@H](O)[C@H](O)[C@H]8O)[C@@](C)(CO)[C@@H]7CC[C@@]6(C)[C@]4(C)CC5)[C@H](O)[C@@H](O)[C@@H]3O)O[C@@H]2CO)[C@H](O)[C@H](O)[C@H]1O` [CAULOSIDE D], the inhibition entry in the series on HepG2 [2] and in the series on HepG2 [3] was “Dose-dependent effect” in each case. In series [1], this molecule had a pIC50 of 5.04. Besides, the Activity result in the series with HepG2 [4] was “Non-toxic”.
In the case of `CC1(C)CC[C@]2(C(=O)O[C@@H]3O[C@H](CO)[C@@H](O)[C@H](O)[C@H]3O)CC[C@]3(C)C(=CC[C@@H]4[C@@]5(C)CC[C@H](O)[C@@](C)(CO)[C@@H]5CC[C@]43C)[C@@H]2C1`, the inhibition entry in the series with HepG2 [2] and with HepG2 [3] was “Dose-dependent effect” each time. In addition, the negative-log IC50 (pIC50) in series [1] is 5.04. For the same molecule, the Activity result in the series on HepG2 [4] is recorded as “Non-toxic”.
For `C[C@@H]1O[C@@H](O[C@H]2[C@H](O)[C@@H](O)[C@H](OC[C@H]3O[C@@H](OC(=O)[C@]45CCC(C)(C)C[C@H]4C4=CC[C@@H]6[C@@]7(C)CC[C@H](O[C@@H]8OC[C@H](O)[C@H](O)[C@H]8O[C@@H]8O[C@@H](C)[C@H](O)[C@@H](O[C@@H]9OC[C@@H](O)[C@H](O)[C@H]9O)[C@H]8O)[C@@](C)(CO)[C@@H]7CC[C@@]6(C)[C@]4(C)CC5)[C@H](O)[C@@H](O)[C@@H]3O)O[C@@H]2CO)[C@H](O)[C@H](O)[C@H]1O` [SIEBOLDIANOSIDE A], the inhibition result in the series with HepG2 [2] and in the series with HepG2 [3] was “Dose-dependent effect” each time. Besides, the pIC50 in series [1] was 6.22. Also, in the series on HepG2 [4], the Activity result is given as “Non-toxic”.
Consider `CC(=O)O[C@@H]1[C@@H](O)[C@H](O[C@H]2CC[C@@]3(C)[C@@H](CC[C@]4(C)[C@@H]3CC=C3[C@@H]5CC(C)(C)CC[C@]5(C(=O)O[C@@H]5O[C@H](CO[C@@H]6O[C@H](CO)[C@@H](O[C@@H]7O[C@@H](C)[C@H](O)[C@@H](O)[C@H]7O)[C@H](O)[C@H]6O)[C@@H](O)[C@H](O)[C@H]5O)CC[C@]34C)[C@]2(C)CO)OC[C@@H]1OC(C)=O`, for which the inhibition result with HepG2 [2] and in the series with HepG2 [3] was “Dose-dependent effect” each time. This molecule had a pIC50 in series [1] of 5.03. Further, the Activity result with HepG2 [4] is reported as “Non-toxic”.
In the case of `C[C@@H]1O[C@@H](O[C@H]2[C@H](O[C@H]3CC[C@@]4(C)[C@@H](CC[C@]5(C)[C@@H]4CC=C4[C@@H]6CC(C)(C)CC[C@]6(C(=O)O)CC[C@]45C)[C@]3(C)CO)OC[C@H](O)[C@@H]2O)[C@H](O)[C@H](O)[C@H]1O` [ALPHA-HEDERIN], the inhibition entry in the series with HepG2 [2] and with HepG2 [3] was “Dose-dependent effect” each time. This molecule also gave a pIC50 in series [1] of 5.26. In addition, the Activity result in the series with HepG2 [4] is reported as “Non-toxic”.
Regarding `O=C(O)c1cc(/N=N/c2ccc(S(=O)(=O)Nc3ccccn3)cc2)ccc1O` [SULFASALAZINE], in series [1], the pIC50 is 6.05.
On to `COC(=O)CC[C@]1(C)[C@H]2CC=C3[C@@H]4C[C@](C)(CO)CC[C@]4(C(=O)O)CC[C@@]3(C)[C@]2(C)CC[C@H]1C(C)(O)CO` (some centres not stated), for which the inhibition result with HepG2 [2] and in the series with HepG2 [3] was “Dose-dependent effect” each time. This molecule also had a pIC50 in series [1] of 5.03. The Activity result in the series with HepG2 [4] was “Non-toxic”.
On to `CC(=O)O[C@@H]1[C@@H](OC(C)=O)[C@H](O[C@H]2CC[C@@]3(C)[C@@H](CC[C@]4(C)[C@@H]3CC=C3[C@@H]5CC(C)(C)CC[C@]5(C(=O)O[C@@H]5O[C@H](CO[C@@H]6O[C@H](CO)[C@@H](O[C@@H]7O[C@@H](C)[C@H](O)[C@@H](O)[C@H]7O)[C@H](O)[C@H]6O)[C@@H](O)[C@H](O)[C@H]5O)CC[C@]34C)[C@]2(C)CO)OC[C@@H]1O`, for which the inhibition result in the series on HepG2 [2] and with HepG2 [3] was “Dose-dependent effect” each time. In series [1], this molecule had a pIC50 of 5.05. In the series on HepG2 [4], the Activity result is “Non-toxic”.
`CC1(C)CC[C@]2(C(=O)O)CC[C@]3(C)C(=CC[C@@H]4[C@@]5(C)CC[C@H](O)[C@@](C)(CO)[C@@H]5CC[C@]43C)[C@@H]2C1` [HEDERAGENIN]: the inhibition result in the series with HepG2 [5] and with HepG2 [6] was “inactive” throughout. In series [1], this molecule showed a pIC50 below 4.70.
Take `C[C@@H]1O[C@@H](O[C@H]2[C@H](O[C@H]3CC[C@@]4(C)[C@@H](CC[C@]5(C)[C@@H]4CC=C4[C@@H]6CC(C)(C)CC[C@]6(C(=O)O[C@@H]6O[C@H](CO[C@@H]7O[C@H](CO)[C@@H](O[C@@H]8O[C@@H](C)[C@H](O)[C@@H](O)[C@H]8O)[C@H](O)[C@H]7O)[C@@H](O)[C@H](O)[C@H]6O)CC[C@]45C)[C@]3(C)CO)OC[C@H](O)[C@@H]2O)[C@H](O)[C@H](O)[C@H]1O` [KALOPANAXSAPONIN B]: the inhibition entry in the series with HepG2 [2] and with HepG2 [3] was “Dose-dependent effect” in each case. In addition, in series [1], the pIC50 was 6.10. The Activity result in the series on HepG2 [4] is reported as “Non-toxic”.
Regarding `CC1(C)CC[C@]2(C(=O)O[C@@H]3O[C@H](CO[C@@H]4O[C@H](CO)[C@@H](O)[C@H](O)[C@H]4O)[C@@H](O)[C@H](O)[C@H]3O)CC[C@]3(C)C(=CC[C@@H]4[C@@]5(C)CC[C@H](O)[C@@](C)(CO)[C@@H]5CC[C@]43C)[C@@H]2C1` [DIPSACUSSAPONIN A], the inhibition entry in the series on HepG2 [2] and in the series on HepG2 [3] was “Dose-dependent effect” in each case. Further, the negative logarithm of the IC50 (pIC50) in series [1] was 5.21. For the same molecule, the Activity result in the series on HepG2 [4] is given as “Non-toxic”.
